This sample holds only a part of the variants without activity.
B1: tRNA (parent)
chain: GUUCCGUUGGCGUAAUGGUAACGCGUCUCCCUCCUAAGGAGAAGACUGCGGGUUCGAGUCCCGUACGGAACG

Variants of: B1
Assay: yeast fitness relative to wild type (ratio to wild type); higher = fitter; tRNA-Arg(CCU), competitive growth, 37 C, YPD
Procedure, shortened: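 Amplicons of the tRNA-Arg(CCU) gene were sequenced, 100-nucleotide paired-end, from the start population and from each end population of a pooled yeast competition. The competition, in six parallel replicates, lasted 24 hours in YPD at 37°C. Fitness relative to wild type was calculated from changes in genotype frequencies. Genotypes had to have ≥ 100 starting reads, and estimates < 0.5 were set to 0.5.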

Variant	yeast fitness
GUUCGGUUGGCGUAAUGGUAACGCGUGUCCCUCCUAAGGAGAGGACUGCGGGUUCGAGUCCCGUACGGAACG [C5G C27G A43G]	≤ 0.5
GUUCGGUUGGCGUAAUGGUAAGGCGUCUCCCUCCUAAGGAGAAGACUGCGGGUUGGAGUCCCGUACGGAUCG [C5G C22G C55G A70U]	≤ 0.5
GUUCGGUUGGCGUAAUGGUAAAGCGUCUCCCUCCUAAGGAGAGGACUGCGGGUUCGAGUCCCGUACGGAACG [C5G C22A A43G]	0.557
GUUCGGUUGGCGUAAUGGUAACGUGUCUCCCUUCUAAGGAGAAGACUGCGGGUUCGUGUCCCGUACGGUACG [C5G C24U C33U A57U A69U]	≤ 0.5
GUUCGGUUGGCGUAAUGGUAACGUGUCUCCCUCCUAAGGAGAAGACUGCGGGUUCGAGUCCCGUACGGAACG [C5G C24U]	0.893
GUUCGGUUGGCGUAAUGGUAACGCGUUUCCCUCCUAAGGAGAAGACUGCGGGUUCGAGUCCCAUACGGAACG [C5G C27U G63A]	≤ 0.5
GUUCGGUUGGCGUAAUGGUAACGCGUUUCCCUCCUAAGGAGAAGACUGCGGGUUCGAGUCGCGUACGGAACG [C5G C27U C61G]	≤ 0.5
GUUCGGUUGGCGUAAUGGUAAGGCGUCUCCCUCCUAAGGAGAAGACAGCGGGUUCGAGUCCCGUACGGACCG [C5G C22G U47A A70C]	≤ 0.5
GUUCGGUUGGCGUAAUGGUAAGGCGUCUCCAUCCUAAGGAGAAGACUGGGGGUUCGAGUCCCCUACGGUACG [C5G C22G C31A C49G G63C A69U]	≤ 0.5
GUUCGGUUGGCGUAAUGGUAAAGCGUCUCCCUCCUAAGGAGUAGACUACGGGUUCGAGUCCAGUACGGAACG [C5G C22A A42U G48A C62A]	≤ 0.5
GUUCGGUUGGCGUAAUGGUAAGGCGUCUCCCUCCUAAGGAGAAGACUGCGGGUUCAAGUCCCGUACGGAACG [C5G C22G G56A]	0.788
GUUCGGUUGGCGUAAUGGUAACGCGUUUCCCUCCUAAGGAGAAGACUGCGGGUCCGAGUCCCGUACGGAACG [C5G C27U U54C]	0.747
GUUCGGUUGGCGUAAUGGUAAUGCGUCGCCCUCCUAAGGAGAAGACUGCGGGUCCGAGUCCCGUGCGGAACG [C5G C22U U28G U54C A65G]	≤ 0.5
GUUCGGUUGGCGUAAUGGUAACGCGUUUCCAUCCCAAGGAGAAGACUGCGGGUUGGAGUCCCGUAUGGACCG [C5G C27U C31A U35C C55G C66U A70C]	≤ 0.5
GUUCGGUUGGCGUAAUGGUAAUGCGUUUCCCUCCUAAGGACAAGACUGCGGGUUCGCGUCCCGUACGGAACG [C5G C22U C27U G41C A57C]	0.542
GUUCGGUUGGCGUAAUGGUAACGGGUCUCCCUCCUAAGGAGAAGACUGCGGGUUCGAGUGCCGUACGGAACG [C5G C24G C60G]	0.518
GUUCGGUUGGCGUAAUGGUAAAGCGUCUCCCUGCUAAGGAGAAGACUGCGGGUUCGAGUCCCGUACGGAACG [C5G C22A C33G]	0.61
GUUCGGUUGGCGUAAUGGUAACGCGUGACUCUCCUAAGGAGAAGACUACGGGUUCGAAUCCCGUAUGGAACG [C5G C27G U28A C30U G48A G58A C66U]	≤ 0.5
GUUCGGUUGGCGUAAUGGUAACGGGUCUCCCUCCUAAGGAGAAGACUGCGGGUUCGAGUCAAGUACGCAACG [C5G C24G C61A C62A G68C]	0.69

Variant	yeast fitness
GUUCGGUUGGCGUAAUGGUAACGCGUCUACCUCCUAAGGAGAAGACUACGGGUUCGAGUCCCGUUCGGAACG [C5G C29A G48A A65U]	≤ 0.5
GUUCGGUUGGCGUAAUGGUAACGGGUCUACCUCCUAAGGAGAUGACUGCGGGUUCGAGUCCCGUACGCAACG [C5G C24G C29A A43U G68C]	≤ 0.5
GUUCGGUUGGUGUAAUGGCAACGCGUCUCCCUCCUAAGGACAAGACUGCGGGUUCGAGUCCCGUACGGAACG [C5G C11U U19C G41C]	0.536
GUUCGGUUGGCGUAAUGGUAAAGCGCCUCCCUGCAAAGGAGAAGACUGCGGGUUCGAGUCCCGUACGGAACG [C5G C22A U26C C33G U35A]	≤ 0.5
GUUCGGUUGGCGUAAUGGUAACGCGUCUACCUCCUAAGGAGAAGACUGCGGGUUCGAGUCCCGUACGGAACG [C5G C29A]	0.604
GUUCGGUUGGCGUAAUGGUAACGCGUGUUCUUCCUAAGGAGAAGGCUGAGGGUUCGAGUCCCGUAUGGAACG [C5G C27G C29U C31U A45G C49A C66U]	≤ 0.5
GUUCGGUUGGCGUAAUGGUAAGGCGUCUCCCUCCUAAGGAGAAGACUGCGGGUUUGAGUCCCGUACGGAACG [C5G C22G C55U]	≤ 0.5
GUUCGGUUGGCGUAAUGGUAACGCGUGUCCCUCCUAAGGAGAAGCCUGCGGGUUCGAGUCCCGUACGGAACG [C5G C27G A45C]	≤ 0.5
GUUCGGUUGGCGUAAUGGUAACGCGUUUCCCUCCUAAGGAGAAGAUUGCGGGUCCGAGUCCCGUACGGAACG [C5G C27U C46U U54C]	≤ 0.5
GUUCGGUUGGCGUAAUGGUAACGCGUUUCCCUCCUAAGGAGAAGACUGCGGGUUCAAGUCCCGUACGGAACG [C5G C27U G56A]	0.619
GUUCGGUUGGCGUAAUGGUAAUGCGUCUCCCUCCUAAGGAGAAGACUGCGGGUUCCAGUCCCGUACGGAACG [C5G C22U G56C]	≤ 0.5
GUUCGGUUGGCGUAAUGGUAAGGCGUCUCCCUCCUAAGGAGAAGACUGCGGGUUCGAGUCCCGUAUGGAACG [C5G C22G C66U]	≤ 0.5
GUUCGGUUGGCGUAAUGGUAACGCGUUUGCCUCCUAAGGAGAAGACUGCGGGUUCGAGUCCCGUACGGAACG [C5G C27U C29G]	≤ 0.5
GUUCGGUUGGCGUAAUGGUAAUGCGCCUCCCUCCUAAGGAGAAGACUGCGGGUUCGAGUCCCGUACGGAACG [C5G C22U U26C]	≤ 0.5
GUUCGGUUGGCGUAAUGGUAACGCGUGUCCCUUCUAAGGAGAAGACUGCGGGUUCAAGUCCCGUACGGAACG [C5G C27G C33U G56A]	0.527
GUUCGGUUGGCGUAAUGGUAACGGGUCUCGUUCCAUAGGAGAAGACUGCGGGUUCGAGUCCCGUACGGAACG [C5G C24G C30G C31U U35A A36U]	0.755
GUUCGGUUGGCGUAAUGGUAACGCGUUUCCCUCCUAAGGAGAAGACUGCGGGUUCGAGUCCUGUACGGAACG [C5G C27U C62U]	0.626
GUUCGGUUGGCGUAAUGGUAACGGGUCUCGUUCCAUAGGAGAAAACUGCGGGUUCGAGUCUCGUACGGAACG [C5G C24G C30G C31U U35A A36U G44A C61U]	0.67
